From PMC9558494 (Angewandte Chemie (International Ed. in English), 2022)

Tests used:
ERAP2 = ERAP2 (Homo sapiens, UniProt Q6P179); experiment: ERAP2 activity assay using R-AMC substrate; assay type: biochemical
[1] = system: SIINFEKL OVA-derived antigen presentation in HEK cells; experiment: Antigen presentation assay; assay type: cell-based; details: HEK cells where LSIINFEKL is endogenously produced, 24 h
LogD octanol/PBS pH 7.4 = assay type: physicochemical
Microsomal stability = assay type: in vitro ADME, human; details: for half-life at 1 µM: both, human, liver microsomes, pH 7.4; for HLM Cl: human liver microsomes
Stability in plasma = assay type: in vitro ADME; details: both, human
[2] = Pharmacokinetics in mouse; assay type: in vivo, mice
Procedure, shortened: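 Female mice received a single i.p. dose of 50 mg/kg. Derived parameters were elimination-phase half-life (T1/2 β, min), Cmax (μM), Tmax (min) and AUC extrapolated to infinity (AUC0‑∞, min μM).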

[3] = female, CD-1, mouse, plasma, ip, 50 mg/kg

Sequence of ERAP2 (Q6P179 whole entry): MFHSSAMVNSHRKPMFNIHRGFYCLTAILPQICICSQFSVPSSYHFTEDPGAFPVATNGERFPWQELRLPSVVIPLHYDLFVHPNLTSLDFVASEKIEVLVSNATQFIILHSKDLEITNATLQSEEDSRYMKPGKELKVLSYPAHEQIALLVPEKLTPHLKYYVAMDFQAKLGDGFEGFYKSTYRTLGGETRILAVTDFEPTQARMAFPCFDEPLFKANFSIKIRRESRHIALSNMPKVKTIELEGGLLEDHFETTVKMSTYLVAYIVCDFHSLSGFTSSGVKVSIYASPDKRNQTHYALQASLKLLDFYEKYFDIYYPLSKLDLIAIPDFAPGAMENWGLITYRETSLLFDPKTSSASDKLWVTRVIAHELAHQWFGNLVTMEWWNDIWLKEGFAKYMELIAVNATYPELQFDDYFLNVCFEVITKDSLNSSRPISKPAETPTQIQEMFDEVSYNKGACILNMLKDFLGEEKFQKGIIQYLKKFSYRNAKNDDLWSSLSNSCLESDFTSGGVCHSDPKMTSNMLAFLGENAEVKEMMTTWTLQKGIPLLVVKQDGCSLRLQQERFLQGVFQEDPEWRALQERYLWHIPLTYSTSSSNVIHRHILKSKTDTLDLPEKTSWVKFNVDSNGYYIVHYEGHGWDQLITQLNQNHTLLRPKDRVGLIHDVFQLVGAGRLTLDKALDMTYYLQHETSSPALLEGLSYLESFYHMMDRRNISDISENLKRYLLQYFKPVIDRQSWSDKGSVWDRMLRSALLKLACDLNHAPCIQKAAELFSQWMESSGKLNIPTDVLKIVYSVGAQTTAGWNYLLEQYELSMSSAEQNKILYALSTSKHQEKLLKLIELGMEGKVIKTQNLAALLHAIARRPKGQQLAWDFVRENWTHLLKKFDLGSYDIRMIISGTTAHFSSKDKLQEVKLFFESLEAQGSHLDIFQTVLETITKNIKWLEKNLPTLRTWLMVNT

SMILES: O=C(C[C@@H](Cc1c[nH]c2ccccc12)n1cc(CNS(=O)(=O)c2ccc(-c3ccccc3)s2)nn1)NO [2 b]
- IC50 (ERAP2): 12000 nM

SMILES: O=C(C[C@@H](Cc1ccc2ccccc2c1)n1cc(CNS(=O)(=O)c2ccc(-c3ccccc3)s2)nn1)NO [2 c]
- IC50 (ERAP2): 2290 nM

SMILES: O=C(NO)[C@H](Cc1ccc(O)cc1)n1cc(CNS(=O)(=O)c2ccc(-c3ccccc3)s2)nn1 [4 a]
- IC50 (ERAP2): 760 nM

SMILES: O=C(NO)[C@@H](Cc1c[nH]c2ccccc12)n1cc(CNS(=O)(=O)c2ccc(-c3ccccc3)s2)nn1 [4 b]
- inhibition at 100 µM (ERAP2; read-out: %inh at 100 μM): 43%
- ERAP2 activity in words (ERAP2; replacement of the phenol group by an indole): complete loss of activity

SMILES: COc1ccc(C[C@@H](C(=O)NO)n2cc(CNS(=O)(=O)c3ccc(-c4ccccc4)s3)nn2)cc1 [4 d]
- effect on SIINFEKL antigen presentation [1]: dose‐dependent effect
- logD at 2 h (LogD octanol/PBS pH 7.4): 2.99
- half-life at 1 µM (Microsomal stability): > 0.667 h
- HLM Cl (Microsomal stability): 50 µL/min/g
- half-life at 10 µM (Stability in plasma): > 6 h
- AUC [2, 3]: 12.9 µM·h
- Cmax [2, 3]: 18 µM
- tolerability of the dose ([2]; mice, 50 mg kg^−1, i. p.): tolerated

SMILES: COc1ccc(C[C@@H](C(=O)NO)n2cc(CNS(=O)(=O)c3ccc(-c4ccccn4)s3)nn2)cc1 [4 e]
- logD at 2 h (LogD octanol/PBS pH 7.4): 1.81
- half-life at 1 µM (Microsomal stability): > 0.667 h
- HLM Cl (Microsomal stability): 21 µL/min/g
- half-life at 10 µM (Stability in plasma): > 6 h

SMILES: O=C(NO)[C@H](Cc1ccc(Oc2ccccc2)cc1)n1cc(CNS(=O)(=O)c2ccc(-c3ccccn3)s2)nn1 [4 f]
- effect on SIINFEKL antigen presentation [1]: dose‐dependent effect
- logD at 2 h (LogD octanol/PBS pH 7.4): 4.11
- half-life at 10 µM (Stability in plasma): > 6 h
